Test results as given in ChEMBL document CHEMBL1122445, “Novel fluorinated antifolates. Enzyme inhibition and cytotoxicity studies on 2'- and 3'-fluoroaminopterin” (J Med Chem, 1983).

Key:
Escherichia coli = assay: Inhibition constant (Ki) was determined in Escherichia coli; assay type: functional
In short: (§1)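 E. coli MB 1428 MTX-resistant overproducer DHFR purified to homogeneity by MTX affinity chromatography; spectrophotometric assay at pH 7.2 with 40 μM NADPH and 44 μM dihydrofolate (Km 0.44 μM); enzyme 4 to 5×10^-9 M, titrated with MTX. Rates taken over linear 0.5–2 min (<10% substrate used). I50 = half of control rate; Ki from I50 via Cha equation corrected for enzyme-bound inhibitor.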

Dihydrofolate reductase [1] = target: T1, Dihydrofolate reductase (Escherichia coli, UniProt P0ABQ4); assay: Inhibition of dihydrofolate reductase in Escherichia coli; conditions: read-out: I50; in short: as §1
T1 sequence (P0ABQ4 whole entry): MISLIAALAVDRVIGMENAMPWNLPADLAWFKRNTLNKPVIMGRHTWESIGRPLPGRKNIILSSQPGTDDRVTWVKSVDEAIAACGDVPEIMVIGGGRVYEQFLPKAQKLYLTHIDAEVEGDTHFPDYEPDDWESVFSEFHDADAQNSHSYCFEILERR

Lacticaseibacillus casei = assay: Inhibition constant (Ki) was determined in Lactobacillus casei; assay type: functional
L1210 = assay: Inhibition of growth (cytotoxicity) of L1210 cell line in vitro; assay type: functional, cell-based; conditions: Mus musculus
In short: (§2)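 About 1 × 10^5 L1210 or HuTu 80 cells in 1 mL of their original medium with inhibitor, 37 °C for 72 h; counted by Coulter counter (10- to 20-fold growth in controls). EC50 = concentration reducing growth 50% versus inhibitor-free controls.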

Dihydrofolate reductase [2] = target: Dihydrofolate reductase (Lactobacillus casei, UniProt P00381); assay: Inhibition of dihydrofolate reductase in Lactobacillus casei; design: species or system Lacticaseibacillus casei; conditions: read-out: I50
Sequence of Dihydrofolate reductase (Lactobacillus casei, UniProt P00381) (P00381 whole entry): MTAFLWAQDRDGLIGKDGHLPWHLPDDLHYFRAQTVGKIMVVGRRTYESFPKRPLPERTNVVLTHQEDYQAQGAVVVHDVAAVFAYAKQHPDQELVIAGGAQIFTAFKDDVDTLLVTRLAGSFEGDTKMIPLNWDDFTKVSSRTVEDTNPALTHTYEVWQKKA
In short: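 L. casei DHFR purified to homogeneity from an MTX-resistant overproducer strain, with enzyme level (4–5 × 10^-9 M) set by MTX titration. […] Rates were taken from the linear 0.5–2 min region. I50 is the concentration halving the rate; Ki is from the Cha equation, correcting for inhibitor depletion.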

HuTu80 = assay: Inhibition of growth (cytotoxicity) of HuTu 80 cell line in vitro; assay type: functional, cell-based; conditions: Homo sapiens; in short: as §2
Dihydrofolate reductase [3] = target: T2, Dihydrofolate reductase (Homo sapiens, UniProt P00374); assay: Inhibition of dihydrofolate reductase in HeLa cells; assay type: cell-based; conditions: read-out: I50
T2 sequence (P00374 whole entry): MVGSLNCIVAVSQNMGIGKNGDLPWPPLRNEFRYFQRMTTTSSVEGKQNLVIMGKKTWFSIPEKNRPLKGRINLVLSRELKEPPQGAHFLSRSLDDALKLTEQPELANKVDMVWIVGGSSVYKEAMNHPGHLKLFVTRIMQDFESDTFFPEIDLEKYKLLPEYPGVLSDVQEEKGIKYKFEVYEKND

Compound: Nc1nc(N)c2nc(CNc3ccc(C(=O)NC(CCC(=O)O)C(=O)O)cc3F)cnc2n1 (configuration not stated)
- Ki (Escherichia coli): 0.03 nM
- IC50 (Dihydrofolate reductase [1]): 5 nM
- Ki (Lacticaseibacillus casei): 0.06 nM
- EC50 (L1210): 1 nM
- IC50 (Dihydrofolate reductase [2]): 3.5 nM
- EC50 (HuTu80): 2.3 nM
- IC50 (Dihydrofolate reductase [3]): 19 nM

Compound: Nc1nc(N)c2nc(CNc3ccc(C(=O)NC(CCC(=O)O)C(=O)O)c(F)c3)cnc2n1 (configuration not stated)
- Ki (Escherichia coli): 0.08 nM
- IC50 (Dihydrofolate reductase [1]): 10 nM
- Ki (Lacticaseibacillus casei): 0.095 nM
- EC50 (L1210): 2.3 nM
- IC50 (Dihydrofolate reductase [2]): 4.7 nM
- EC50 (HuTu80): 4.8 nM
- IC50 (Dihydrofolate reductase [3]): 27 nM

Compound: Nc1nc(N)c2nc(CNc3ccc(C(=O)N[C@@H](CCC(=O)O)C(=O)O)cc3)cnc2n1 [AMINOPTERIN]
- Ki (Escherichia coli): 0.09 nM
- IC50 (Dihydrofolate reductase [1]): 11 nM
- Ki (Lacticaseibacillus casei): 0.11 nM
- EC50 (L1210): 1.8 nM
- IC50 (Dihydrofolate reductase [2]): 5 nM
- EC50 (HuTu80): 4.7 nM

Compound: CN(Cc1cnc2nc(N)nc(N)c2n1)c1ccc(C(=O)N[C@@H](CCC(=O)O)C(=O)O)cc1 [METHOTREXATE]
- EC50 (L1210): 3.2 nM
- EC50 (HuTu80): 4.5 nM
